Measurements from ChEMBL document CHEMBL1138329, “Pharmacokinetic/pharmacodynamic model-guided identification of hypoxia-selective 1,2,4-benzotriazine 1,4-dioxides with antitumor activity: the role of extravascular transport” (J Med Chem, 2007).

Experiments:
HT-29 [1] = assay: Antitumor activity against human HT29 cells implanted in CD1 mouse at 316 umol/kg, ip administered 5 mins after irradiation by excision assay relative to radiation alone; type: functional
In short: (§1)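 Hypoxic-cell excision assay in HT29 xenografts in CD-1 homozygous nude mice. Mice received 20 Gy γ radiation to sterilize oxic tumor cells, then a single i.p. drug dose (HCl salt in saline, 5% DMSO/saline or pH 4.0 lactate buffer) 5 min later. Tumors excised at 18 h and plated for clonogens/g. Log cell kill = log(clonogens/g, radiation only) − log(clonogens/g, radiation plus drug).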

[2] = Protein binding in mouse plasma by equilibrium dialysis; type: ADME, cell-free; details: read-out: PPB (converted)
Mus musculus = assay: Toxicity in ip dosed CD1 mouse; type: organism-based; details: in vivo
In short: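 MTD in CD-1 homozygous nude mice after single i.p. doses (HCl salts in saline, 5% DMSO/saline or lactate buffer pH 4.0), escalated in 1.33-fold increments. MTD taken as the highest dose causing no death, no body weight loss >15% and no other severe morbidity in any of 6 mice.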

[3] = Half life in CD1 mouse at 316 umol/kg, ip; type: ADME, organism-based; details: in vivo
In short: (§2)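 Single i.p. dose to CD-1 homozygous nude mice, drug as HCl salt in 0.9% saline, 5% DMSO/saline or lactate buffer (pH 4.0). Plasma total drug measured by HPLC at 75 or 100% of MTD (MTD from 1.33-fold dose steps, 6 mice). Noncompartmental analysis gave AUC, Cmax and t1/2.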

HT-29 [4] = assay: Cytotoxicity against human HT29 cells under hypoxic conditions after 4 hrs; type: functional, cell-based; details: HT-29, 4 h
[5] = Solubility in culture medium in presence of 5% fetal calf serum; type: physicochemical; details: culture medium with 5% fetal calf serum
SiHa [6] = assay: Cytotoxicity against human SiHa cells under hypoxic conditions after 4 hrs; type: functional, cell-based
HT-29 [7] = assay: Diffusion coefficient, D in HT29 multicellular layers; type: ADME, cell-based; details: human
In short: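 HT29 multicellular layers were grown 3 days on collagen-coated Teflon membranes, equilibrated 60 min under 95% O2/5% CO2 at 37 °C, then placed in a diffusion chamber. Donor and receiver were sampled up to 5 h and assayed by HPLC. D came from fitting both profiles to a Fickian model with membrane and MCL in series, corrected by support-only Ds.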

[8] = Cmax in CD1 mouse at 316 umol/kg, ip; type: ADME, organism-based; design: dose 316 umol/kg, route intraperitoneal; details: in vivo; in short: as §2
SiHa [9] = assay: Ratio of IC50 for SiHa cells under oxic conditions to hypoxic conditions after 4 hrs; type: functional, Homo sapiens
HT-29 [10] = assay: Effect on human HT29 cells under hypoxic conditions assessed as drug level causing 10% clonogenic survival; type: functional
In short: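 HT29 suspensions (1 or 2 × 10^6 cells/mL) in serum-free medium were stirred under 5% CO2/95% N2 for 90 min. Drug was added from deoxygenated DMSO stock at a level giving about 10% survival at 1 h, and samples were taken up to 3 h. Clonogenic survival (14 days, methylene blue) was fitted with the HPLC concentration–time data, and the 10% survival exposure was interpolated.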

HT-29 [11] = assay: Ratio of IC50 for HT29 cells under oxic conditions to hypoxic conditions after 4 hrs; type: functional, Homo sapiens
HT-29 [12] = assay: Antitumor activity against human HT29 cells implanted in CD1 mouse assessed as clonogenic survival at 316 umol/kg, ip after 18 hrs relative to control; type: functional
In short: (§3)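 HT29 xenografts in CD-1 homozygous nude mice; single i.p. dose of drug alone, formulated as the HCl salt in 0.9% saline, 5% DMSO/saline or lactate buffer (pH 4.0). Tumors excised 18 h later, dissociated to single-cell suspensions and plated. Clonogens/g of tumor counted; surviving fraction = treated/control clonogens/g.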

[13] = Cmax in CD1 mouse at 562 umol/kg, ip; type: ADME, organism-based; design: dose 562 umol/kg, route intraperitoneal; details: in vivo; in short: as §2
HT-29 [14] = assay: Antitumor activity against human HT29 cells implanted in CD1 mouse assessed as clonogenic survival at 562 umol/kg, ip after 18 hrs relative to control; type: functional; in short: as §3
[15] = Half life in CD1 mouse at 562 umol/kg, ip; type: ADME, organism-based; details: in vivo; in short: as §2
HT-29 [16] = assay: Antitumor activity against human HT29 cells implanted in CD1 mouse at 562 umol/kg, ip administered 5 mins after irradiation by excision assay relative to radiation alone; type: functional; in short: as §1
HT-29 [17] = assay: Antitumor activity against human HT29 cells implanted in CD1 mouse assessed as clonogenic survival at 133 umol/kg, ip after 18 hrs relative to control; type: functional; in short: as §3
HT-29 [18] = assay: Antitumor activity against human HT29 cells implanted in CD1 mouse at 133 umol/kg, ip administered 5 mins after irradiation by excision assay relative to radiation alone; type: functional; in short: as §1
[19] = Cmax in CD1 mouse at 133 umol/kg, ip; type: ADME, organism-based; design: dose 133 umol/kg, route intraperitoneal; details: in vivo; in short: as §2
[20] = AUC in CD1 mouse at 133 umol/kg, ip; type: ADME, organism-based; details: plasma; in short: as §2
[21] = Half life in CD1 mouse at 750 umol/kg, ip; type: ADME, organism-based; details: in vivo; in short: as §2
HT-29 [22] = assay: Antitumor activity against human HT29 cells implanted in CD1 mouse assessed as clonogenic survival at 750 umol/kg, ip after 18 hrs relative to control; type: functional; in short: as §3
[23] = AUC in CD1 mouse at 750 umol/kg, ip; type: ADME, organism-based; details: plasma; in short: as §2
HT-29 [24] = assay: Antitumor activity against human HT29 cells implanted in CD1 mouse at 750 umol/kg, ip administered 5 mins after irradiation by excision assay relative to radiation alone; type: functional; in short: as §1
[25] = Cmax in CD1 mouse at 750 umol/kg, ip; type: ADME, organism-based; design: dose 750 umol/kg, route intraperitoneal; details: in vivo; in short: as §2

CCCN(CCC)CCNc1n[n+]([O-])c2ccccc2[n+]1[O-]
LCK (HT-29 [1]): 0.25
fraction unbound [2]: 0.023
MTD (Mus musculus): 316 µmol/kg
half-life [3]: 11.8 min
IC50 (HT-29 [4]): 1700 nM
solubility [5]: > 25 mM
IC50 (SiHa [6]): 2000 nM
D (HT-29 [7]): 1.71e-06 cm²/s
Cmax [8]: 17 µM
Ratio IC50 (SiHa [9]): 68
Activity (HT-29 [10]): 3.9 µM·h
Ratio IC50 (HT-29 [11]): 82
LCK (HT-29 [12]): 0.01

Cc1ccc2c(c1)[n+]([O-])c(NCCN(C)C)n[n+]2[O-]
fraction unbound [2]: 0.04
MTD (Mus musculus): 562 µmol/kg
Cmax [13]: 104 µM
IC50 (HT-29 [4]): 1900 nM
LCK (HT-29 [14]): 0.07
half-life [15]: 22.5 min
solubility [5]: > 51 mM
LCK (HT-29 [16]): 1
IC50 (SiHa [6]): 1100 nM
D (HT-29 [7]): 3.99e-07 cm²/s
Ratio IC50 (SiHa [9]): 200
Activity (HT-29 [10]): 6.3 µM·h
Ratio IC50 (HT-29 [11]): 159

Nc1n[n+]([O-])c2ccccc2[n+]1[O-] [TIRAPAZAMINE]
LCK (HT-29 [17]): 0.15
LCK (HT-29 [18]): 0.59
MTD (Mus musculus): 178 µmol/kg
IC50 (HT-29 [4]): 5100 nM
Cmax [19]: 61.7 µM
AUC [20]: 49.2 µM·h
solubility [5]: 8.9 mM
IC50 (SiHa [6]): 2500 nM
D (HT-29 [7]): 4.04e-07 cm²/s
Activity (HT-29 [10]): 24.3 µM·h

CCOc1ccc2c(c1)[n+]([O-])c(NCCN(C)C)n[n+]2[O-]
half-life [21]: 31.6 min
MTD (Mus musculus): 1000 µmol/kg
IC50 (HT-29 [4]): 2600 nM
LCK (HT-29 [22]): 0.09
solubility [5]: > 50 mM
AUC [23]: 82.3 µM·h
IC50 (SiHa [6]): 800 nM
LCK (HT-29 [24]): 0.83
Ratio IC50 (SiHa [9]): 245
Cmax [25]: 85.7 µM
Activity (HT-29 [10]): 50.1 µM·h
Ratio IC50 (HT-29 [11]): 121
